# According to ChEMBL document CHEMBL1153575, “Synthesis and in vitro anticancer activity of 2,4-azolidinedione-acetic acids derivatives” (2009):
# Columns and labels:
# Assay type in all cases: functional
# SF-268 = experiment: Cytotoxicity against human SF268 cells assessed as cell growth at 100 uM after 48 hrs by sulforhodamine B assay; details: SF-268, 48 h, read-out: Activity
# Procedure, shortened: (§1)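 Primary one-dose screen on a three-line panel (MCF7 breast, NCI-H460 lung, SF-268 CNS) at 10^-4 M. Cells were preincubated 24–48 h before a single addition of the agent, followed by 48 h incubation. Endpoint was SRB protein staining, reported as percent growth versus untreated controls.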
# MCF7 = experiment: Cytotoxicity against human MCF7 cells assessed as cell growth at 100 uM after 48 hrs by sulforhodamine B assay; details: MCF7, 48 h, read-out: Activity; procedure, shortened: as §1
# NCI-H460 = experiment: Cytotoxicity against human NCI-H460 cells assessed as cell growth at 100 uM after 48 hrs by sulforhodamine B assay; details: NCI-H460, 48 h, read-out: Activity; procedure, shortened: as §1
# SF-295 = experiment: Growth inhibition of human SF295 cells after 48 hrs by sulforhodamine B assay; details: SF-295, 48 h
# Procedure, shortened: (§2)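 Five-concentration assay in about 60 human tumour lines, using 10-fold dilutions from 10^-4 to 10^-8 M with 48 h continuous exposure and an SRB protein endpoint. Percent growth at each level comes from time-zero, untreated-control and treated absorbances. GI50 is 50% lower net protein increase than control. Values beyond the tested range are given as greater or less than the extreme concentration.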
# NCI-H226 = experiment: Growth inhibition of human NCI-H226 cells after 48 hrs by sulforhodamine B assay; details: NCI-H226, 48 h; for CC50: read-out: pLC50 (the source's name) (converted); for TGI: read-out: pTGI (converted); procedure, shortened: as §2
# HOP-92 = experiment: Growth inhibition of human HOP92 cells after 48 hrs by sulforhodamine B assay; details: HOP-92, 48 h; for TGI: read-out: pTGI (converted); procedure, shortened: as §2
# SR = experiment: Growth inhibition of human SR cells after 48 hrs by sulforhodamine B assay; details: for TGI: read-out: pTGI (converted); procedure, shortened: as §2
# CCRF-CEM = experiment: Growth inhibition of human CCRF-CEM cells after 48 hrs by sulforhodamine B assay; details: for TGI: read-out: pTGI (converted); procedure, shortened: as §2
# SNB-75 = experiment: Growth inhibition of human SNB75 cells after 48 hrs by sulforhodamine B assay; details: SNB-75, 48 h; procedure, shortened: as §2
# U-251 = experiment: Growth inhibition of human U251 cells after 48 hrs by sulforhodamine B assay; details: U-251, 48 h; for TGI: read-out: pTGI (converted); procedure, shortened: as §2
# SK-OV-3 = experiment: Growth inhibition of human SKOV3 cells after 48 hrs by sulforhodamine B assay; details: SK-OV-3, 48 h; procedure, shortened: as §2
# [1] = Growth inhibition of human 786-O cells after 48 hrs by sulforhodamine B assay; details: 786-0, 48 h; for CC50: read-out: pLC50 (the source's name) (converted); for TGI: read-out: pTGI (converted); procedure, shortened: as §2
# MDA-MB-231 = experiment: Growth inhibition of human MDA-MB-231 cells after 48 hrs by sulforhodamine B assay; details: MDA-MB-231, 48 h; for TGI: read-out: pTGI (converted); procedure, shortened: as §2
# [2] = Growth inhibition of human Hs 578T cells after 48 hrs by sulforhodamine B assay; details: for CC50: read-out: pLC50 (the source's name) (converted); for TGI: read-out: pTGI (converted); procedure, shortened: as §2
# A549 = experiment: Growth inhibition of human A549 cells after 48 hrs by sulforhodamine B assay; details: A549, 48 h; procedure, shortened: as §2
# M14 = experiment: Growth inhibition of human M14 cells after 48 hrs by sulforhodamine B assay; details: M14, 48 h; procedure, shortened: as §2
# RPMI-8226 = experiment: Growth inhibition of human RPMI8226 cells after 48 hrs by sulforhodamine B assay; details: RPMI-8226, 48 h; procedure, shortened: as §2
# HCT-116 = experiment: Growth inhibition of human HCT116 cells after 48 hrs by sulforhodamine B assay; details: HCT-116, 48 h; procedure, shortened: as §2
# HOP-62 = experiment: Growth inhibition of human HOP62 cells after 48 hrs by sulforhodamine B assay; details: HOP-62, 48 h; procedure, shortened: as §2
# SN12C = experiment: Growth inhibition of human SN12C cells after 48 hrs by sulforhodamine B assay; procedure, shortened: as §2
# ACHN = experiment: Growth inhibition of human ACHN cells after 48 hrs by sulforhodamine B assay; procedure, shortened: as §2
# MOLT-4 = experiment: Growth inhibition of human MOLT4 cells after 48 hrs by sulforhodamine B assay; details: MOLT-4, 48 h; for CC50: read-out: pLC50 (the source's name) (converted); for TGI: read-out: pTGI (converted); procedure, shortened: as §2
# HL-60(TB) = experiment: Growth inhibition of human HL-60(TB) cells after 48 hrs by sulforhodamine B assay; details: HL-60, 48 h
# Procedure, shortened: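 Cells inoculated and preincubated 24–48 h in microtiter plates, then exposed continuously for 48 h to five 10-fold dilutions from 10^-4 to 10^-8 M. End point by sulforhodamine B protein staining, read spectrophotometrically against untreated controls and time-zero absorbance. Percent growth computed per concentration; GI50 taken where [(Ti−Tz)/(C−Tz)]×100 = 50, expressed as log molar value.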
# K562 = experiment: Growth inhibition of human K562 cells after 48 hrs by sulforhodamine B assay; details: K562, 48 h; procedure, shortened: as §2
# [3] = read-out: pLC50 (the source's name) (converted)
smiles,measurement,setting,value
O=C(/C=C1\SC(=O)N(CC(=O)Nc2ccccc2C(F)(F)F)C1=O)Nc1ccc(F)cc1,growth at 100 µM,SF-268,75%
same,growth at 100 µM,MCF7,74%
same,growth at 100 µM,NCI-H460,77%
COc1ccc(/C=C2/NC(=O)N(CC(=O)Nc3cc(C(F)(F)F)ccc3Cl)C2=O)cc1,GI50,SF-295,30.9 µM
same,CC50,SF-295; [3],> 100 µM
same,TGI,SF-295; read-out: pTGI,> 100 µM
same,GI50,NCI-H226,26.3 µM
same,CC50,NCI-H226,> 100 µM
same,TGI,NCI-H226,> 100 µM
same,GI50,HOP-92,6.03 µM
same,LC50,HOP-92,69.2 µM
same,TGI,HOP-92,24 µM
same,GI50,SR,7.24 µM
same,LC50,SR,49 µM
same,TGI,SR,20 µM
same,GI50,CCRF-CEM,21.9 µM
same,LC50,CCRF-CEM,> 100 µM
same,TGI,CCRF-CEM,> 100 µM
same,GI50,SNB-75,2690 nM
same,CC50,SNB-75; [3],> 100 µM
same,TGI,SNB-75; read-out: pTGI (converted),16.6 µM
same,GI50,U-251,9.33 µM
same,LC50,U-251,> 100 µM
same,TGI,U-251,63.1 µM
same,GI50,SK-OV-3,19.5 µM
same,LC50,SK-OV-3,> 100 µM
same,TGI,SK-OV-3; read-out: pTGI (converted),81.3 µM
same,GI50,[1],21.9 µM
same,CC50,[1],> 100 µM
same,TGI,[1],> 100 µM
same,GI50,MDA-MB-231,15.8 µM
same,LC50,MDA-MB-231,> 100 µM
same,TGI,MDA-MB-231,> 100 µM
same,GI50,[2],18.6 µM
same,CC50,[2],> 100 µM
same,TGI,[2],91.2 µM
O=C(/C=C1\SC(=O)N(CC(=O)Nc2ccccc2C(F)(F)F)C1=O)Nc1ccc(Cl)cc1,growth at 100 µM,SF-268,86%
same,growth at 100 µM,MCF7,61%
same,growth at 100 µM,NCI-H460,87%
O=C(CN1C(=O)N/C(=C/c2ccc(Cl)cc2)C1=O)Nc1cccc(C(F)(F)F)c1,growth at 100 µM,SF-268,100%
same,growth at 100 µM,MCF7,58%
same,GI50,NCI-H226,13.2 µM
same,CC50,NCI-H226,> 100 µM
same,TGI,NCI-H226,46.8 µM
same,GI50,A549,10.7 µM
same,CC50,A549; [3],> 100 µM
same,TGI,A549; read-out: pTGI,> 100 µM
same,GI50,HOP-92,5.37 µM
same,LC50,HOP-92,> 100 µM
same,TGI,HOP-92,28.8 µM
same,GI50,M14,14.5 µM
same,CC50,M14; [3],> 100 µM
same,TGI,M14; read-out: pTGI,> 100 µM
same,GI50,RPMI-8226,10 nM
same,LC50,RPMI-8226,28.2 µM
same,TGI,RPMI-8226; read-out: pTGI (converted),6.92 µM
same,GI50,CCRF-CEM,13.5 µM
same,LC50,CCRF-CEM,> 100 µM
same,TGI,CCRF-CEM,> 100 µM
same,growth at 100 µM,NCI-H460,4%
same,GI50,HCT-116,13.8 µM
same,LC50,HCT-116,> 100 µM
same,TGI,HCT-116; read-out: pTGI (converted),66.1 µM
same,GI50,HOP-62,12.6 µM
same,LC50,HOP-62,69.2 µM
same,TGI,HOP-62; read-out: pTGI (converted),29.5 µM
same,GI50,SN12C,12 µM
same,LC50,SN12C,100 µM
same,TGI,SN12C; read-out: pTGI (converted),34.7 µM
same,GI50,[1],13.8 µM
same,CC50,[1],89.1 µM
same,TGI,[1],35.5 µM
same,GI50,ACHN,14.5 µM
same,CC50,ACHN; [3],56.2 µM
same,TGI,ACHN; read-out: pTGI (converted),28.8 µM
same,GI50,MOLT-4,2.51 µM
same,CC50,MOLT-4,> 100 µM
same,TGI,MOLT-4,> 100 µM
same,GI50,MDA-MB-231,4.57 µM
same,LC50,MDA-MB-231,> 100 µM
same,TGI,MDA-MB-231,22.9 µM
same,GI50,[2],10.5 µM
same,CC50,[2],> 100 µM
same,TGI,[2],77.6 µM
O=C(CN1C(=O)S/C(=C\c2ccc(Cl)cc2)C1=O)Nc1ccc(Cl)cc1,growth at 100 µM,SF-268,105%
same,growth at 100 µM,MCF7,102%
same,growth at 100 µM,NCI-H460,101%
COc1ccc(/C=C2\NC(=O)N(CC(=O)Nc3ccc(OC)cc3)C2=O)cc1,GI50,CCRF-CEM,0.195 µM
same,LC50,CCRF-CEM,> 100 µM
same,TGI,CCRF-CEM,> 100 µM
same,GI50,U-251,30.9 µM
same,LC50,U-251,> 100 µM
same,TGI,U-251,> 100 µM
O=C(CN1C(=O)N/C(=C\c2ccc(Cl)cc2)C1=O)Nc1ccccc1C(F)(F)F,GI50,HOP-92,18.2 µM
same,LC50,HOP-92,> 100 µM
same,TGI,HOP-92,97.7 µM
same,GI50,SR,0.309 µM
same,LC50,SR,52.5 µM
same,TGI,SR,12.6 µM
same,GI50,CCRF-CEM,1.2 µM
same,LC50,CCRF-CEM,> 100 µM
same,TGI,CCRF-CEM,> 100 µM
same,GI50,HL-60(TB),295 nM
same,CC50,HL-60(TB); [3],> 100 µM
same,TGI,HL-60(TB); read-out: pTGI (converted),2000 nM
same,GI50,MOLT-4,4.57 µM
same,CC50,MOLT-4,81.3 µM
same,TGI,MOLT-4,24 µM
same,GI50,K562,5.37 µM
same,CC50,K562; [3],> 100 µM
same,TGI,K562; read-out: pTGI,> 100 µM
COc1ccc(/C=C2\SC(=O)N(CC(=O)Nc3nccs3)C2=O)cc1,growth at 100 µM,SF-268,107%
same,growth at 100 µM,MCF7,98%
same,growth at 100 µM,NCI-H460,98%
O=C(CC1NC(=O)NC1=O)Nc1nccs1 (configuration not stated),growth at 100 µM,SF-268,114%
same,growth at 100 µM,MCF7,111%
same,growth at 100 µM,NCI-H460,108%
